KDM4C inh = inhibitors of GASC-1 (KDM4C) histone demethylase, primary screen, biochemical, single concentration HTS; Lysine-specific demethylase 4C (Homo sapiens), Q9H3R0; GST-KDM4C 2-372, H3K9me3 peptide, LANCE TR-FRET; inhibition, % at 12.5 µM; 0.15% of 96,000 active;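 active = mean replicate inhibition above about 25%, with at least 55% of replicates also reaching it, limit read from the data, passing the limit was not always enough; inconclusive = only one of those two conditions met; inactive = neither condition met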
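Material: N-terminal GST-fused human GASC-1 (KDM4C) fragment, residues 2-372. Input: 10 nM enzyme. Incubation: enzyme reaction 30 min, then detection 60 min, both room temperature. Doses: one test concentration per compound. Read-out basis: inhibition from TR-FRET ratio decrease. Detection: LANCE TR-FRET, excitation 340 nm, emissions 618 and 671 nm.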
T cruzi growth-1 = T. cruzi intracellular proliferation inhibitors, primary screen, cell-based, beta-gal Tulahuen parasites, NIH3T3 host, luminescence. inhibition, % at 8.34 µM. 5.9% of 77,000 active. T. cruzi beta-gal in NIH3T3, GalScreen luminescence, 90 h;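 active = mean inhibition above about 93%, with at least 55% of replicates each passing it, limit read from the data, passing the limit was not always enough; inconclusive = only one of those two conditions holds; inactive = neither condition holds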
IDH1 R132H inh = inhibitors of IDH1 R132H reductase, primary screen, biochemical, plate reader, single point | 0.18% of 70,000 active | inhibition, % at 10 µM | diaphorase/resazurin fluorescence, 60 min | Isocitrate dehydrogenase [NADP] cytoplasmic (Homo sapiens), O75874; in the data active = inhibition above about 34%; inconclusive = no clear call, values can overlap the other calls; inactive = below about 11%;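 also: 0% = DMSO and 100% = no enzyme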
Target sequence (O75874 whole entry R132H): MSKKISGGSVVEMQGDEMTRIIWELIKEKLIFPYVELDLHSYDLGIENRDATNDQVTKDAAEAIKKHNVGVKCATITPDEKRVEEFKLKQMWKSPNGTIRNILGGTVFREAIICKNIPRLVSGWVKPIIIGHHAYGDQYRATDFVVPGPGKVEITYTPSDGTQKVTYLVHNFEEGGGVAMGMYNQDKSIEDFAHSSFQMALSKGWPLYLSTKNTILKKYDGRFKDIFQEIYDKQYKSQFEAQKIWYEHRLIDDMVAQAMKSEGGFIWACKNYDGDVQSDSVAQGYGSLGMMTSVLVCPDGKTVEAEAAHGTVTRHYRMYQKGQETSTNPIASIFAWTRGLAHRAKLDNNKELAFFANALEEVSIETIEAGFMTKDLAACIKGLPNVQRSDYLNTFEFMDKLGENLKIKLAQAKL
T cruzi growth-2 = T. cruzi intracellular proliferation inhibitors, confirmation, cell-based, NIH3T3 host, beta-gal parasite, luminescence, cherry-pick. shares compounds with T cruzi growth-1. T. cruzi beta-gal in NIH3T3, GalScreen luminescence, 90 h. inhibition, % at 8.35 µM. 72% of 5,600 active;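 active = mean replicate inhibition above about 95% and at least 55% of replicates individually reaching it, limit read from the data; inconclusive = only one of the two criteria is met; inactive = neither criterion is met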
T cruzi growth-3 = inhibitors of intracellular T. cruzi replication, confirmation, NIH3T3 host cells, beta-gal parasites, cherry-pick, set 2; shares compounds with T cruzi growth-1; T. cruzi beta-gal in NIH3T3, GalScreen luminescence, 90 h; inhibition, % at 2.09 µM; 21% of 5,600 active; AID 651740, 2012;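 active = mean inhibition above about 95%, with at least 55% of replicates also reaching it, limit read from the data; inconclusive = meets just one of the two conditions; inactive = meets neither condition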;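 also: plate controls were neutral control median for no effect and positive control median for full effect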
3T3 cytotox = cytotoxicity in mouse NIH/3T3 fibroblasts, confirmation, cytotoxicity control for T. cruzi proliferation inhibitor project, cell-based, cherry-pick, single point; shares compounds with T cruzi growth-1; NIH/3T3 viability, CellTiter-Glo ATP luminescence, 90 h; cytotoxicity (signal decrease), % at 8.35 µM; 14% of 5,600 active;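 active = mean signal decrease across replicates above about 35% based on untreated-well scatter, with enough replicates individually passing, limit read from the data; inconclusive = no rule stated though some were filed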;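 also: 0% = median of neutral control wells and 100% = median of positive control wells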
3T3 cytotox 2 = NIH/3T3 fibroblast cytotoxicity, confirmation, cytotoxicity control, cell-based, cherry-pick, single point, set 2. shares compounds with T cruzi growth-1. NIH/3T3 viability, CellTiter-Glo ATP luminescence, 90 h. inhibition, % at 24.9 µM. 56% of 5,600 active. AID 651744, 2012;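 active = mean loss of cell viability signal at or above a set limit, and enough replicates individually reaching it; inconclusive = meets only the mean limit or only the replicate share; inactive = meets neither condition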;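 also: 0% = median of neutral control wells and 100% = median of positive control wells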
* marks the source's active call; other numbers are inactive results; ? = inconclusive; . = no result shown; ! = a repeat was not active. Only a selection was taken, and hits are over-represented in it overall.

SMILES	KDM4C inh	T cruzi growth-1	IDH1 R132H inh	T cruzi growth-2	T cruzi growth-3	3T3 cytotox	3T3 cytotox 2
CN(C)CC(=O)N1CCCCN2[C@H](CO)[C@H](c3ccc(-c4cccnc4)cc3)[C@@H]2C1	-1.7	63.8	.	.	.	.	.
N#Cc1ccc(-c2ccc3c(c2)[C@@H]2[C@@H](CCN2S(=O)(=O)c2ccccc2F)[C@H](CO)N3)cc1	-0.4	36.2	.	.	.	.	.
C[C@@H]1CCCCO[C@H](CN(C)Cc2ccc(C(F)(F)F)cc2)[C@@H](C)CN([C@@H](C)CO)C(=O)c2cc(NC(=O)Nc3ccc4c(c3)OCO4)ccc2O1	-0.9	78.2	.	.	.	.	.
CCC[C@@H](O)[C@H](O)[C@@H]1CC(OC)=CC(=O)O1	.	.	0.5	.	.	.	.
C[C@@H]1CN([C@@H](C)CO)C(=O)c2cc(NC(=O)Nc3ccc4c(c3)OCO4)ccc2O[C@@H](C)CCCCO[C@@H]1CN(C)Cc1ccc2c(c1)OCO2	0.1	.	-1.1	.	.	.	.
COc1ccc(NC(=O)N2CCCCN3[C@@H](CO)[C@@H](c4ccc(C5=CCCC5)cc4)[C@@H]3C2)cc1	.	94.3	.	.	.	.	.
COc1ccc(NC(=O)Nc2ccc3c(c2)[C@@H]2C[C@H](CC(=O)NCCc4ccccc4)O[C@H](CO)[C@@H]2O3)cc1	-4.2	159.3*	0.2	105.2*	100.7*	-28.3	-7.2
COc1ccc(S(=O)(=O)N(C)C[C@H]2OCCCC[C@H](C)Oc3ccc(NS(=O)(=O)c4ccc(F)cc4)cc3C(=O)N([C@H](C)CO)C[C@@H]2C)cc1	0.2	25.8	2.8	.	.	.	.
O=C(NCC[C@H]1CC[C@H](NS(=O)(=O)c2ccc(F)cc2)[C@@H](CO)O1)c1ccccc1F	0.2	.	.	.	.	.	.
C[C@H](O)C#Cc1ccc([C@@H]2[C@@H](CO)N3CCCCN(C(=O)Nc4ccccc4)C[C@@H]23)cc1	0.1	55.1	.	.	.	.	.
C/C=C/c1ccc([C@@H]2[C@H]3CN(S(=O)(=O)c4ccc(OC)cc4)CCCCN3[C@H]2CO)cc1	-1.8	?	.	102.5*	81.9	28.5	68.0*
C[C@@H]1CCCCO[C@@H](CN(C)C(=O)Nc2cccc3ccccc23)[C@H](C)CN([C@H](C)CO)C(=O)c2cc(N(C)C)ccc2O1	1.9	101.7*	0.3	97.5*	72.5	-34.5	0.0
C[C@@H]1CN([C@H](C)CO)C(=O)c2cc(NS(=O)(=O)c3ccc(Cl)cc3)ccc2O[C@@H](C)CCCCO[C@H]1CN(C)Cc1ccc2c(c1)OCO2	-1.7	106.0*!	.	97.3*	106.8*	19.8	103.6*
COc1ccccc1C#Cc1ccc([C@@H]2[C@H]3CN(S(C)(=O)=O)CCCCN3[C@H]2CO)cc1	-2.1	93.9	.	.	.	.	.
C[C@H]1CCCCO[C@@H](CN(C)Cc2ccccc2)[C@@H](C)CN([C@@H](C)CO)C(=O)c2cc(NS(=O)(=O)c3ccccc3)ccc2O1	2.2	16.3	-3.9	.	.	.	.
COC(=O)CSc1nnc(-c2sc3ccccc3c2Cl)n1-c1ccc(OC)cc1	.	.	-0.4	.	.	.	.
N#C[C@H]1N[C@H](CO)[C@H]1c1ccc(C#Cc2ccc(F)cc2)cc1	-3.1	101.3*	.	101.1*	76.1	12.8	19.1
Cc1ccc(NC(=O)CSc2nc(C)cc(-c3ccccc3)n2)cc1	.	.	-0.8	.	.	.	.
COc1ccccc1C#Cc1ccc([C@@H]2[C@H]3CN(CCC(F)(F)F)CCCCN3[C@H]2CO)cc1	-1.1	97.5*	.	96.8*	100.8*	61.5*	106.5*
CN1c2ccc(-c3ccccc3)cc2[C@H]2[C@H](CCN2C(=O)c2ccc(F)cc2)[C@H]1CO	-1.0	89.1	.	.	.	.	.
C[C@@H]1CN([C@@H](C)CO)S(=O)(=O)c2ccc(C3=CCCCC3)cc2O[C@H]1CN(C)Cc1cncnc1	1.2	90.2	-2.1	.	.	.	.
CCCNC(=O)[C@H]1[C@H](CO)[C@H]2Cn3c(ccc(C4=CCCCC4)c3=O)[C@@H]1N2Cc1cocn1	1.9	-10.6	.	.	.	.	.
O=C(Nc1ccc(F)cc1)N1CCCCN2[C@@H](CO)[C@H](c3ccc(-c4ccncc4)cc3)[C@@H]2C1	-1.9	81.4	.	.	.	.	.

From PubChem
